What is called IC50 is the concentration that inhibits the measured activity by half. A lower IC50 goes with higher potency.

Experimental findings from ChEMBL document CHEMBL1154696, “Synthesis and antitumor evaluation of analogues of the marine pyrroloiminoquinone tsitsikammamines” (Eur J Med Chem, 2010) are described below.

Data set [1] in a line: Cytotoxicity against human U373 cells after 72 hrs by MTT assay. As to conditions: U373 MG. The format is functional, cell-based, U-373MG ATCC. In a few lines:
(§1)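 Cells plated at 10,000 to 40,000 cells/mL, depending on cell type, and incubated 24 h before treatment. Growth was read after 72 h culture with or without compound. MTT reduction to formazan by living cells was read by spectrophotometry at 570 nm with a 630 nm reference. IC50 growth inhibitory concentrations were derived. NHDF and Wi38 are normal human fibroblasts.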
(In general: Tetrazolium assays rely on reduction of a dye to a coloured formazan, in cell work by metabolically active cells.)

The subject of data set [2] is A549. Briefly: Cytotoxicity against human A549 cells after 72 hrs by MTT assay. The format is functional, cell-based. As to conditions: A549, 72 h. In a few lines: as §1
For data set [3], the system named is PC-3. The data set is described as follows: Cytotoxicity against human PC3 cells after 72 hrs by MTT assay. The format is functional, cell-based. As to conditions: PC-3, 72 h. In a few lines: as §1
In data set [4] the test system is NHDF. Briefly: Cytotoxicity against human NHDF cells after 72 hrs by MTT assay. Format: cell-based. The procedure, abridged:
as §1

Data set [5] is described as follows: Cytotoxicity against human WI38 cells after 72 hrs by MTT assay. The format is cell-based. As to conditions: wi-38, 72 h. The procedure, abridged:
as §1

The subject of data set [6] is U-373MG ATCC. The data set is described as follows: Cytotoxicity against human apoptosis-resistant U373 cells at 5 uM after 2 hrs by computer-assisted phase contrast microscopy. Format: functional, cell-based. In a few lines:
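U373 glioblastoma cells were cultured with or without 5 μM compound. Morphology was followed by quantitative computer-assisted phase-contrast videomicroscopy at 100x and 400x magnification over about 2 h after compound addition, to tell cytotoxic from cytostatic effects.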

The source made the active and inactive calls. The calls are words filed in the database; no cut-off is given here.

Consider `COc1ccc(-c2c[nH]c3c2C(=O)c2[nH]cc4c2C3=NCC4)cc1`, for which the IC50 in data set [1] is 4.1 µM; in data set [2], 38.1 µM; in data set [3], 55.7 µM.

As to `COc1ccc(C(O)CNC2=CC(=O)c3ccn(S(=O)(=O)c4ccc(C)cc4)c3C2=O)cc1` (stereo unspecified), the IC50 is 29.2 µM in data set [1], > 100 µM in data set [2] and > 100 µM in data set [3].

Consider `O=C1c2cc[nH]c2C(=O)c2c(-c3ccc(O)cc3)c[nH]c21`, for which the results for the IC50 in data set [1], in data set [2] and in data set [3] were 37 µM, 74.5 µM and > 100 µM, respectively.

`COc1ccc(C2CNC3=C2C(=O)c2c4c(cn2S(=O)(=O)c2ccc(C)cc2)CCN=C34)cc1` (stereo unspecified): the IC50 in data set [1] was determined as 30.5 µM; in data set [2], 25.9 µM; in data set [3], 20.5 µM.

Take `COc1ccc(C(O)CNC2=CC(=O)c3c(ccn3S(=O)(=O)c3ccc(C)cc3)C2=O)cc1` (stereo unspecified): the IC50 worked out at 56.4 µM in data set [1], 70.2 µM in data set [2] and 37.3 µM in data set [3].

`COc1ccc(-c2c[nH]c3c2C(=O)c2c4c(cn2S(=O)(=O)c2ccc(C)cc2)CCN=C34)cc1`: the results for the half-inhibitory concentration (IC50) in data set [1], in data set [2] and in data set [3] were 41.4 µM, 3.1 µM and > 100 µM, respectively.

In the case of `COc1ccc(-c2c[nH]c3c2C(=O)c2[nH]cc4ccnc-3c24)cc1`, the IC50 in data set [1], in data set [2] and in data set [3] was > 100 µM in each case.

With `COc1ccc(-c2c[nH]c3c2C(=O)c2[nH]ccc2C3=O)cc1`, the IC50 in data set [1], in data set [2] and in data set [3] was > 100 µM in each case.

As to `COc1ccc(-c2c[nH]c3c2C2=NCCc4c[nH]c(c42)C3=O)cc1`, the IC50 in data set [1], in data set [2] and in data set [3] was > 100 µM each time.

With `COc1ccc(C2CNC3=C2C(=O)c2c(ccn2S(=O)(=O)c2ccc(C)cc2)C3=O)cc1` (stereo unspecified), the IC50 came to 51.9 µM in data set [1], 52.4 µM in data set [2] and 33.7 µM in data set [3].

For `O=C1C2=C(N=CC2c2ccc(O)cc2)C(=O)c2[nH]ccc21` (stereo unspecified), the IC50 in data set [1], in data set [2] and in data set [3] was > 100 µM throughout.

For `COc1ccc(-c2c[nH]c3c2C(=O)c2ccn(S(=O)(=O)c4ccc(C)cc4)c2C3=O)cc1`, the IC50 was > 100 µM in data set [1], 77.6 µM in data set [2] and 24.6 µM in data set [3].

Consider `COc1ccc(C2C=NC3=C2C(=O)c2cc[nH]c2C3=O)cc1` (stereo unspecified), for which the figures for the IC50 in data set [1], in data set [2] and in data set [3] were 7.6 µM, 7.8 µM and > 100 µM, respectively.

Regarding `COc1ccc(-c2c[nH]c3c2C(=O)c2c(c(CCN)cn2S(=O)(=O)c2ccc(C)cc2)C3=O)cc1`, the IC50 is 8.5 µM in data set [1], 11.2 µM in data set [2] and 31.3 µM in data set [3]. Further, the Activity entry in data set [4] and in data set [5] was “Non-toxic” each time.

Turning to `O=C1c2[nH]cc3c2C(=NCC3)c2c(-c3ccc(O)cc3)c[nH]c21` [TSITSIKAMMAMINE A], the values for the IC50 in data set [1], in data set [2] and in data set [3] were 18.1 µM, 15.6 µM and 23 µM, respectively.

Turning to `COc1ccc(-c2c[nH]c3c2C(=O)c2c(ccn2S(=O)(=O)c2ccc(C)cc2)C3=O)cc1`, the IC50 is 48.2 µM in data set [1], 41.3 µM in data set [2] and 48.2 µM in data set [3].

For the compound `COc1ccc(-c2c[nH]c3c2C2=NCCc4cn(S(=O)(=O)c5ccc(C)cc5)c(c42)C3=O)cc1`, the figures for the IC50 in data set [1], in data set [2] and in data set [3] were 57.4 µM, 15.4 µM and > 100 µM, respectively.

As for `O=C1c2[nH]cc3c2C(=NCC3)c2[nH]cc(-c3ccc(O)cc3)c21`, the IC50 is 62.2 µM in data set [1], 35.2 µM in data set [2] and 63.7 µM in data set [3].

As for `COc1ccc(-c2c[nH]c3c2C(=O)c2c(CCN)cn(S(=O)(=O)c4ccc(C)cc4)c2C3=O)cc1`, the IC50 in data set [1] stood at 3.2 µM; in data set [2] it was 4.1 µM; in data set [3] it was 4.2 µM. Besides, in data set [6], the result was Active. Moreover, the Activity result in data set [4] and in data set [5] was “Toxic” each time.

As to `COc1ccc(C2CNC3=C2C(=O)c2ccn(S(=O)(=O)c4ccc(C)cc4)c2C3=O)cc1` (stereo unspecified), the figures for the IC50 in data set [1], in data set [2] and in data set [3] were 47.2 µM, 35.4 µM and 37.5 µM, respectively.

For the compound `COc1ccc(C2CNC3=C2C2=NCCc4cn(S(=O)(=O)c5ccc(C)cc5)c(c42)C3=O)cc1` (stereo unspecified), the values for the IC50 in data set [1], in data set [2] and in data set [3] were 18.3 µM, 9.7 µM and 20.5 µM, respectively.

As for `COc1ccc(-c2c[nH]c3c2-c2nccc4c[nH]c(c24)C3=O)cc1`, the values for the IC50 in data set [1], in data set [2] and in data set [3] were 97.8 µM, 80.6 µM and 88.8 µM, respectively.
